# Bioassay records: PubChem BioAssay, Johns Hopkins Ion Channel Center
# RGS4 inh = RGS4 inhibitors, primary screen, cell-based, HEK293 M3R inducible RGS4, calcium flux. Fluo-4 calcium flux; active compounds read high; triggered by carbachol at its EC20. B-score at 10 µM. hit rate 0.45% among 310,000. AID 463165, 2010;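 active means B-score, a plate-corrected calcium signal, over three deviations above library mean, with baseline fluorescence within five deviations of library mean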;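 further: RGS4 expression induced by doxycycline in cells with stable M3 receptor; B-score is computed from the integrated fluorescence ratio over baseline after carbachol; higher B-score means a larger calcium signal and so more RGS4 inhibition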
# Target sequence (P49798 whole entry, looked up): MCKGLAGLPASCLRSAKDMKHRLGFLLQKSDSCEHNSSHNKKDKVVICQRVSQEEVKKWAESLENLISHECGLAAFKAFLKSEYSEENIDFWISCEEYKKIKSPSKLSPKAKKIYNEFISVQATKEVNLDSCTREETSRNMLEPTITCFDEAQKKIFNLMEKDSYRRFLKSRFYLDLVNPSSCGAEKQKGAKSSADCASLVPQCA
# MrgX1 allo act = positive allosteric modulators of MrgX1, primary screen, HEK293 cells, Fluo-4 calcium flux; Mas-related G-protein coupled receptor member X1 (Homo sapiens), Q96LB2; FDSS; active compounds read high; B-score at 10 µM; hit rate 0.63% among 310,000;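 active means plate-corrected calcium response at least 3 library SD above typical, normal starting fluorescence, not activating the receptor alone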;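 further: compound read alongside a low EC10 to EC30 dose of BAM8-22 agonist; peak minus trough fluorescence over baseline measured at the second addition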
# Target sequence (Q96LB2 whole entry, looked up): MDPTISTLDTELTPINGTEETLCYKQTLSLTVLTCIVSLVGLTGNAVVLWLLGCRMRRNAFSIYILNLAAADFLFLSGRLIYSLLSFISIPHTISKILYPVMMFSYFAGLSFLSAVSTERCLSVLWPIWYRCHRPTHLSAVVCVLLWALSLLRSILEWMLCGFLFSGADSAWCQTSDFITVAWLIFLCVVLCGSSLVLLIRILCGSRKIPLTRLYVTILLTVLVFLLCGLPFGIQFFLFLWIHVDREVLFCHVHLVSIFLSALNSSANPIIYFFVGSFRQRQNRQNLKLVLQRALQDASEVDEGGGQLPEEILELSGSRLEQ
# MrgX1 antagonist = antagonists of human MrgX1 receptor, primary screen, HEK293 cells, Fluo-4 calcium flux; Mas-related G-protein coupled receptor member X1 (Homo sapiens), Q96LB2; BAM8-22 antagonism; active compounds read low; B-score at 10 µM; hit rate 1.3% among 310,000; AID 588676, 2011;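 active means calcium-response B-score plate-corrected more than 3 library SD below zero, starting fluorescence within 5 deviations, no agonist response on first addition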;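 further: peak minus trough fluorescence over baseline after final BAM8-22 challenge near maximal dose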
# RGS4 pot = RGS4 potentiators or activators, primary screen, cell-based, HEK293 M3R inducible RGS4, calcium flux. B-score at 10 µM. carbachol calcium flux Fluo4; active compounds read low. hit rate 0.92% among 310,000;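 active means B-score of the integrated calcium signal more than 4 SD below the library mean, with starting fluorescence not abnormally high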;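 further: negative B-score means reduced calcium response which marks RGS4 activation or potentiation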
#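 System: HEK293 FlpIn-TREx cells, stable M3R, doxycycline-inducible RGS4. Timing: overnight RGS4 induction, 30 min dye load 37 °C, 20 min compound RT. Also added: carbachol, ECmax concentration. Measured by: Fluo4 fluorescence kinetic imaging of calcium. Evaluation: integrated calcium ratio converted to B score.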
# MrgX1 agonist = agonists of human MrgX1 receptor, primary screen, HEK293 cells, Fluo-4 calcium flux; Fluo-4 calcium fluorescence, agonist mode; active compounds read high; hit rate 0.44% among 310,000; B-score at 10 µM;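 active means calcium response B-score plate-corrected fluorescence ratio at least 3 library SD, with starting fluorescence B-score inside 5 SD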
#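 Assay system: MrgX1-expressing HEK293 cells / Amount: fifteen thousand cells per well / Doses: test compound in the initial addition of three / Timing: cells plated overnight, dye loaded 0.5 h 37 °C, 0.5 h room temperature / Technique: kinetic calcium dye fluorescence, Fluo-4 NW / Control set: positive and negative controls per plate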
# MrgX1 ant reconf = MrgX1 receptor antagonists, duplicate retest, confirmation, HEK293 cells, Fluo-4 calcium flux. shares compounds with MrgX1 antagonist. BAM8-22 calcium flux; active compounds read low. remaining BAM8-22 calcium response % of control (active compounds read low), % at 10 µM. hit rate 19% among 2,300;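 active means remaining agonist calcium response no higher than 100% minus 3 SD of agonist-only control wells, with starting fluorescence near control levels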;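 further: agonist BAM8-22 given at a near maximal EC90 to ECmax level; peak minus minimum fluorescence divided by baseline after agonist addition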
# HEK293 Ca flux = nonspecific calcium signal in parental HEK293, confirmation, counter-screen for MrgX1 antagonist project, parental HEK293 cells, Fluo-4 calcium flux; shares compounds with MrgX1 antagonist; Fluo-4 calcium fluorescence, FDSS; fluorescence ratio F(max-min)/F0 at 10 µM; hit rate 2% among 4,000; AID 624111, 2012;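 active means duplicate-averaged calcium fluorescence ratio at least three times the standard deviation of buffer wells, a nonspecific response in parental cells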
# HEK293 Ca counter = calcium response in parental HEK293 cells, primary screen, counter-screen for MrgX1 allosteric activator project, cell-based, Fluo-4 calcium flux, duplicate; shares compounds with MrgX1 antagonist; hit rate 0.4% among 4,000; fluorescence ratio F(max-min)/F0 at 10 µM; Fluo-4 fluorescence ratio; active compounds read high;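 active means calcium fluorescence ratio, averaged over duplicates, at least 3 SD of the buffer-well ratio, meaning a nonspecific response in receptor-free cells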;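 further: untransfected parental HEK293 lacking MrgX1 used as counterscreen for MrgX1 allosteric activators; fluorescence change taken during the second addition on a kinetic imager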
# HEK293 Ca cntr2 = calcium response in parental HEK293 cells, primary screen, counter-screen for MrgX1 agonist project, cell-based, Fluo-4 calcium flux, duplicate, agonist mode | shares compounds with MrgX1 antagonist | Fluo-4 calcium fluorescence (FDSS); active compounds read high | fluorescence ratio F(max-min)/F0 at 10 µM | hit rate 8.7% among 4,000 | AID 624115, 2012;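 active means calcium fluorescence ratio at least three times the spread of buffer wells, meaning a non-specific response in parental cells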
# An asterisk follows results filed as active; i = inactive; x = not tested or not shown. Hits are enriched below; roughly 3.5% of the tested compounds scored in any of these assays.
SMILES,RGS4 inh,MrgX1 allo act,MrgX1 antagonist,RGS4 pot,MrgX1 agonist,MrgX1 ant reconf,HEK293 Ca flux,HEK293 Ca counter,HEK293 Ca cntr2
CCC(C(=O)Nc1cccnc1)n1c(=O)[nH]c2ccccc2c1=O (centres undefined),i,i,i,i,i,x,x,x,x
BrC(=C\c1ccccc1)/C=N/Nc1nc(N2CCOCC2)nc(N2CCOCC2)n1,i,i,i,i,i,x,x,x,x
O=C(Nc1ccc(Cl)c(C(F)(F)F)c1)N1CCCC(O)C1 (centres undefined),i,i,-6.2*,i,i,i,i,i,i
CC1(C)CC(=O)C=C(NCCO)C1,i,i,-4.7*,i,i,i,i,i,i
COc1cccc(/C=N/NC(=O)C(=O)N2CCCC2)c1O,i,i,i,i,i,x,x,x,x
COc1ccc(CCNc2oc(Cc3cccc4ccccc34)nc2C#N)cc1OC,i,i,i,i,i,x,x,x,x
Cc1c(C(=O)OCCOc2ccccc2)[nH]c2c1C(=O)CCC2,i,i,-5.2*,i,i,67%*,i,i,i
COc1ccc2cc(/C=C/C(=O)c3ccco3)c(Cl)nc2c1,i,i,i,i,i,x,x,x,x
CCOC(=O)c1nn(-c2sc(C(=O)OC)c(C)c2C(=O)OC)cc1O,i,i,-6.8*,i,i,62%*,i,i,i
O=C(NC(=S)Nc1ccccc1N1CCOCC1)c1cccs1,i,i,-4.7*,i,i,i,i,i,i
Cn1cc(S(=O)(=O)N2CCCC2)cc1C(=O)N1CCN(c2ccccc2)CC1,i,i,-7.7*,i,i,84%*,i,i,i
O=C(NCc1ccccc1)c1cccc(COc2cccc(Cl)c2)c1,i,i,-4.6*,i,i,i,i,i,i
CC1(C)CC2CC(C)(CN2CC(=O)C(C#N)c2ccccc2)C1 (centres undefined),i,i,-8.7*,i,i,i,i,i,i
Cc1ccc(N(Cc2cc3ccc(C)cc3[nH]c2=O)C(=O)c2cccs2)cc1,i,i,i,i,i,x,x,x,x
CCOC(=O)NC(=O)CSc1nc(-c2ccc(C)c(C)c2)cn1-c1ccccc1,i,i,i,i,i,x,x,x,x
CCOc1cc2[nH]c(=S)n(CCC(=O)NCc3ccco3)c(=O)c2cc1OCC,i,i,i,i,i,x,x,x,x
CN(C(=O)c1ccc2c(c1)OCCO2)c1c(N)n(Cc2ccccc2)c(=O)[nH]c1=O,i,i,i,i,i,x,x,x,x
Cc1ccc(Nc2nc(NCCO)c3ccccc3n2)cc1C,i,i,-6.1*,i,i,78%*,i,i,i
CN(Cc1ccc(C#CCCO)cc1)CC1CCCN(CCc2ccc(Cl)cc2)C1 (centres undefined),i,i,i,i,i,x,x,x,x
O=[N+]([O-])c1c(Nc2ccc(O)cc2)cc(Cl)c2nonc12,i,i,-15*,i,i,16%*,i,i,i
Cc1sc2ccccc2[n+]1CC(=O)c1ccccc1,i,i,i,i,i,x,x,x,x
CC(=C/c1ccccc1)/C=N/NC(=O)c1ccc2nc[nH]c2c1,i,i,i,i,i,x,x,x,x
OCCOCCn1c(C(CO)Nc2nc(-c3ccccc3Br)cs2)nc2ccccc21 (centres undefined),i,i,i,i,i,x,x,x,x
O=C(CSC1=NCCS1)c1ccc(Cl)cc1,i,i,i,i,i,x,x,x,x
O=c1cc(NS(=O)(=O)c2ccccc2)nc(SCc2c(Cl)cccc2Cl)[nH]1,i,i,-5.1*,i,i,i,i,i,i
SMILES,RGS4 inh,MrgX1 allo act,MrgX1 antagonist,RGS4 pot,MrgX1 agonist,MrgX1 ant reconf,HEK293 Ca flux,HEK293 Ca counter,HEK293 Ca cntr2
CN(C(=O)c1cnccn1)c1c(N)n(Cc2ccccc2)c(=O)[nH]c1=O,i,i,i,i,i,x,x,x,x
CCOCCCn1c(SCC(=O)Nc2ccc3[nH]c(=O)[nH]c3c2)nc2ccccc2c1=O,i,i,i,i,i,x,x,x,x
CCn1c(SCC(=O)c2ccc(Br)cc2)nnc1C(C)NC(=O)Cc1ccc(OC)cc1 (centres undefined),i,i,i,i,i,x,x,x,x
FC(F)C(F)(F)c1cc(-c2ccc(Cl)cc2)n[nH]1,i,i,-6.7*,i,i,i,i,i,i
Fc1ccc(C(c2nnnn2Cc2cccs2)N2CCN(C3CCCC3)CC2)cc1 (centres undefined),i,i,-7.1*,i,i,i,i,i,i
COc1ccc(Cl)cc1NS(=O)(=O)N1CCOCC1,i,i,-6.2*,i,i,i,i,i,i
CCN=C(NCC)SC1CC(=O)N(c2ccccc2)C1=O (centres undefined),i,i,-8.2*,i,i,i,i,i,i
CC(C)(C)NS(=O)(=O)c1ccc(CCC(=O)Nc2ccc3c(c2)OCCO3)cc1,i,i,-4.7*,i,i,i,i,i,i
Cc1sc(N)c(C(=O)c2ccccc2)c1C,i,i,i,i,i,x,x,x,x
CCCCCCCCCC(=O)N/N=C(\C)c1cccnc1,i,i,i,i,i,x,x,x,x
